EBI2 antag = antagonists of human EBI2 receptor; inhibition, % at 5 µM; 360,000 tested, 0.81% active; EBI2 beta-arrestin recruitment, luminescence, 7a,25-OHC stimulated; P32249; in the data active means inhibition above about 38%;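 further: enzyme fragment complementation signal reports receptor beta-arrestin coupling in cells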
Target sequence (P32249 whole entry, looked up, the tested form may be a part): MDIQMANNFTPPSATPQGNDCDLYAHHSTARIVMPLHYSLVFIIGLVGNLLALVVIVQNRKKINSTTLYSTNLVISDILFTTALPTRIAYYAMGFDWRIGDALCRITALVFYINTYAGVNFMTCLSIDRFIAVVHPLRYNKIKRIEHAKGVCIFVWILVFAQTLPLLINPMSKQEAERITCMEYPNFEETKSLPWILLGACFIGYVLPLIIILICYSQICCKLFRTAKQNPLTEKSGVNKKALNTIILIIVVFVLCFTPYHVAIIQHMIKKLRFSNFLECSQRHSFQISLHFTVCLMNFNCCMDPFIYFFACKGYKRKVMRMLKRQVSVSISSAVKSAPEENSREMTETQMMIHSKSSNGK
SENP1 inh = blocks the human SENP1 SUMO protease catalytic domain. 360,000 tested, 0.21% active. Q9P0U3. recombinant SENP1 catalytic domain, CyPet-SUMO1-YPet FRET cleavage. inhibition, % at 10 µM;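 active means inhibition at least 30% at 10 µM, raw YFP signal under a set limit, fluorescence ratio 0.5 to 1.5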
Target sequence (Q9P0U3 419-644 limits assumed): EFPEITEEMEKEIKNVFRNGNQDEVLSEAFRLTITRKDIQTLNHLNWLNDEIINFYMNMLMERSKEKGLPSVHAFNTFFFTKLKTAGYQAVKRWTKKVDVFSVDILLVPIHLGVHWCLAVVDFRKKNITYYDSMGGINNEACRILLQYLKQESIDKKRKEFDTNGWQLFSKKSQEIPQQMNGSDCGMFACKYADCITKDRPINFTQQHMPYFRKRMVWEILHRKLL
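Test system: human SENP1 catalytic domain; medium: Tris pH 8 buffer plus EDTA, NaCl, BME, BSA, NP40, catalase; incubation: 50 min reaction at room temperature; technique: FRET, CFP and YFP emission; controls: no-enzyme low control and enzyme-plus-DMSO high control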
GRIN3A LBD mod = modulators (binders) of human NR3A ligand-binding domain; NR3A LBD differential scanning fluorimetry, Tm shift; 0% = protein alone, 100% = glycine-bound protein; Tm shift relative to glycine control, % at 25 µM; 340,000 tested, 2.5% active; AID 1259313;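 active means melting temperature shift of at least 10% of the positive control shift, at one fixed dose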
MPTP inh = permeability transition pore inhibition; isolated mouse mitochondria, Ca2+ swelling absorbance, 30 min; inhibition, % at 10 µM; 360,000 tested, 1.4% active; AID 602449;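 active means inhibition of 50% or more, scaled per plate between neutral and stimulator controls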
Numbers stand for hits; i = inactive; nt = no result shown. The list is not random: actives were taken first. Their share in the collection is about 4.4%.

SMILES	EBI2 antag	SENP1 inh	GRIN3A LBD mod	MPTP inh
Cc1ccc(N(CC(O)Cn2c3ccccc3c3ccccc32)S(C)(=O)=O)cc1 (stereo not drawn)	i	i	i	i
CCOC(=O)C1C(C(=O)OC)=C(c2ccc(OC)cc2)c2ccccc2N1S(=O)(=O)C(F)(F)F (stereo not drawn)	i	i	11	i
O=C(CCc1nc2ccccc2s1)OCC(=O)c1ccc[nH]1	i	i	i	i
CCC(Sc1ccccn1)C(=O)Nc1cccc([N+](=O)[O-])c1 (stereo not drawn)	i	i	17	i
CCN(CC(=O)Nc1cc(Cl)ccc1C)C(=O)CC1CCCC1	i	i	i	i
Nc1nonc1-n1nnc(C(=O)N/N=C/c2ccoc2)c1CSc1ccc(Cl)cc1	i	i	35	i
CC(=O)Nc1ccc(NC(=O)CSc2nnc(NC(=O)c3ccc(Br)o3)s2)cc1	i	i	16	i
Fc1ccc(N2CCN(C3=Nc4cccc5cccc3c45)CC2)cc1	i	90	i	i
Cc1ccc(-c2nc3cc(NS(=O)(=O)c4ccc(C)cc4)ccc3o2)cc1	i	i	12	i
O=C(CCCN1C(=O)c2cccc3cccc(c23)C1=O)N1CCN(c2ccc(F)cc2)CC1	i	i	i	i
Cn1cc([N+](=O)[O-])c(C(=O)N/N=C\c2c[nH]c3ccccc23)n1	i	i	i	i
CCCN(C(=O)CSCc1ccc(Cl)cc1)c1c(N)n(Cc2ccccc2)c(=O)[nH]c1=O	i	i	i	i
CC(=O)c1ccc(NC(=O)CN2C(=O)/C(=C/C=C/c3ccccc3)SC2=S)cc1	i	i	i	i
COc1cccc(C(=O)NCC(=O)NCc2cc(=O)n(C)c(=O)n2C)c1OC	i	i	i	i
CCOc1ccc(/C=C(\C(=O)O)c2ccc(S(=O)(=O)N3CCCCC3)s2)cc1OC	i	i	17.6	i
Cc1ccc(C)c(S(=O)(=O)Nc2ccc(C(=O)N3CCOCC3)cc2)c1	i	i	nt	i
CC1(C)C2CCC1(C)C(OC(=O)C[n+]1ccccc1)C2 (stereo not drawn)	i	i	i	i
CNC(=S)N(Cc1cccs1)Cc1cc2ccc(OC)cc2[nH]c1=O	i	i	i	i
NS(=O)(=O)c1ccc(NC(=O)c2ccc(S(=O)(=O)N3CCc4ccccc43)cc2)cc1	i	i	i	i
CS(=O)(=O)c1ccc(CNC(=O)C2(C(F)(F)F)C/C(=C\Cc3ccccc3)CCCO2)cc1 (stereo not drawn)	i	i	15.7	i
COc1ccc(N(CC(=O)NCCC2=CCCCC2)S(=O)(=O)c2ccccc2)c(OC)c1	i	i	i	i
Cc1ccc2nc(C3CCCN(C(=O)NCc4ccccc4)C3)[nH]c2c1 (stereo not drawn)	i	i	16	i
Cc1cc(C)cc(NC(=O)CCNS(=O)(=O)c2cc(Br)cnc2N)c1	i	i	12	i
CCc1ccc(Nc2nnc(SCC(=O)Nc3sccc3C(N)=O)s2)cc1	i	i	10	i
CCn1c(Cc2ccccc2)nnc1SC(C)C(=O)NC1CC1 (stereo not drawn)	i	i	i	i
SMILES	EBI2 antag	SENP1 inh	GRIN3A LBD mod	MPTP inh
Cc1cc2c(cc1S(=O)(=O)N1CC(C)CC(C)C1)OCC(=O)N2 (stereo not drawn)	i	i	i	i
Cc1ccc(CN(C)c2ccc(S(=O)(=O)N3CCCC3)cn2)cc1	i	i	i	i
O=C(Nc1ccccc1)c1ccc(-c2ccccc2)s1	i	i	14	i
C#CCOCCOCCOCCNc1nc(N2CCN(C(=O)CCCCCCCCCCNC(=O)[C@@H](CCC(=O)O)n3cc(CCCCCN)nn3)CC2)nc(N2CCN(C(=O)CCCCCCCCCCNC(=O)[C@H]([C@@H](C)CC)n3cc(CCCCCN)nn3)CC2)n1	i	i	26	i
COc1ccc(C=O)cc1OC(=O)C1(C)Cc2ccccc2C(=O)O1 (stereo not drawn)	i	i	i	i
CCOC(=O)C1CCN(CC(O)COCc2ccccc2)CC1 (stereo not drawn)	i	i	14	i
COc1cc(NC(=O)c2ccc(N)nc2)cc(C(=O)Nc2cccc(C(F)(F)F)c2)c1	i	i	30	i
Cc1cc(CNC(=O)c2cccc3c2C(=O)c2ccc(-c4ccc(F)cc4OCc4ccccc4)cc2S3(=O)=O)c(C(F)(F)F)o1	i	i	17	i
S=C(Nc1ccccc1Cl)NC1CCN(Cc2ccccc2)CC1	i	i	i	i
O=[N+]([O-])c1ccc(N/N=C/c2c[nH]c3ccccc23)cc1	42	i	30	i
O=C(O)C(c1ccccc1)N1C(=O)/C(=C\c2ccc(-c3ccccc3Cl)o2)SC1=S (stereo not drawn)	i	i	31	i
O=C(Cn1c2ccc(F)cc2c2nc3n(c(=O)c21)CCS3)NCC1CCCO1 (stereo not drawn)	i	i	i	i
CC1CC1C(=O)Nc1nc(-c2ccc(Cl)s2)cs1 (stereo not drawn)	i	i	i	i
C#CCN(C[C@@H]1[C@@H](OC(=O)NCC2CCCCC2)[C@@H](OC(=O)NCC2CCCCC2)Cn2c(=O)ccc(=O)n21)S(=O)(=O)c1ccc(C)cc1	81	i	nt	i
O=C(c1cc(C2CC2)nc2ccccc12)N1N=C(C(F)F)CC1(O)C(F)F (stereo not drawn)	i	i	i	i
O=C(Nc1cccc(S(=O)(=O)N2CCOCC2)c1)c1cn(-c2ccccc2)nc1-c1ccc(F)cc1	i	i	22	i
Cc1cc(N/N=C/c2ccc(F)cc2)nc(NCc2ccccc2)n1	i	i	35	i
O=C(O)CN1C(=O)/C(=C\C(Br)=C\c2ccccc2)SC1=S	i	i	13	i
O=C(CN1C(=O)NC(c2ccccc2)(c2ccccc2)C1=O)NCc1ccc(F)cc1	i	i	i	i
Cc1ccc(/C=N/NC(=O)c2nnn(-c3nonc3N)c2CSc2ccc(Cl)cc2)o1	i	i	21	i
COc1cc(OC)c(N(C)S(=O)(=O)c2cccc(C(=O)OCC(=O)c3c[nH]c4ccccc34)c2)cc1Cl	i	i	26	i
COc1cc(C(=O)c2nccc3cc(OC)c(OC)cc23)c([N+](=O)[O-])cc1OC	i	39	i	i
COc1ccc(S(=O)(=O)N2CCOCC2)cc1NC(=O)c1ccc(SC)cc1OC	i	i	nt	i
Cc1ccc(NC(=O)CCCSc2nc3ccccc3[nH]2)cc1	i	i	i	i
O=C(CN(C(=O)CCC(=O)Nc1nccs1)c1ccccc1F)NCCc1ccccc1	i	i	i	i
SMILES	EBI2 antag	SENP1 inh	GRIN3A LBD mod	MPTP inh
CCn1nc(C)c(CNC(=O)c2cc(COc3ccc(C)nc3)on2)c1C	i	i	i	i
Cc1cccc(C(=O)Nc2scc(CC(C)C)c2C(=O)O)c1	i	i	i	i
COc1ccc(C(=O)/C=C2/C(=O)Nc3ccccc32)cc1	63	i	i	i
Cc1ccc(OCC(O)CNS(=O)(=O)c2ccccc2C(=O)O)cc1 (stereo not drawn)	i	i	13	i
O=C(/C=C/c1ccccc1)CC(=O)c1ccccc1O	i	i	13	i
Nc1nnc(-c2cccc(F)c2)s1	i	i	i	i
COc1ccc(C2CC(c3ccccc3)=NN2c2ccc(C(N)=O)cc2)cc1 (stereo not drawn)	i	i	i	i
Cc1ccc(-n2nc3ccc(NC(=O)c4ccco4)cc3n2)cc1	i	i	i	i
